Measured values reported in ChEMBL document CHEMBL1138097, “Lysine sulfonamides as novel HIV-protease inhibitors: Nepsilon-acyl aromatic alpha-amino acids” (Bioorg Med Chem Lett, 2006).

Legend:
[1] = target: Human immunodeficiency virus type 1 protease (Human immunodeficiency virus 1, UniProt Q72874); assay: Inhibition of HIV aspartyl protease
Summary of the method: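 Assayed on purified HIV protease with a fluorescence rate readout (RFU/min). IC50 was taken from a dose–response curve. Ki came from fitting initial rates (200–600 s) to a tight-binding equation that accounts for protease concentration. Values are means of at least two experiments.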

[2] = system: Human immunodeficiency virus 1; assay: Antiviral activity against HIV1 NL4-3 in MT4 cells; format: functional, organism-based; conditions: Human immunodeficiency virus 1, NL4-3, MT4
Summary of the method: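 Whole-cell cytopathic assay in MT-4 cells infected with the molecular clone HIV-1 NL4-3. EC50 is the mean of at least two experiments.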

[3] = system: Human immunodeficiency virus 1; assay: Antiviral activity against HIV1 multi PI resistant strain 4596; format: functional, organism-based; conditions: Human immunodeficiency virus 1, 4596
Summary of the method: (§1)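 EC50 values come from a whole-cell cytopathic anti-viral assay, reported as the mean of at least three experiments. For line 2, the multi-PI-resistant strain 4596 carries protease mutations 82T, 84V, 10R and 63P. For line 1, the saquinavir-resistant strain SaqR carries protease mutations 48V and 90M.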

[4] = system: Human immunodeficiency virus 1; assay: Antiviral activity against HIV1 Saquinavir resistant strain SaqR; format: functional, organism-based; conditions: Human immunodeficiency virus 1, SaqR; summary of the method: as §1

Compound | IC50 [1] | EC50 [2] | EC50 [3] | EC50 [4]
CC(C)CN([C@H](CO)CCCCNC(=O)[C@@H](NC(=O)c1ccccn1)C(c1ccccc1)c1ccccc1)S(=O)(=O)c1ccc(N)cc1 | 0.00046 µM | 0.068 µM | 0.161 µM | –
CC(C)CN([C@H](CO)CCCCNC(=O)[C@@H](NC(=O)N1CCOCC1)C(c1ccccc1)c1ccccc1)S(=O)(=O)c1ccc(N)cc1 | 0.00051 µM | 0.078 µM | – | –
COC(=O)N[C@@H](C(=O)NCCCC[C@@H](CO)N(CC(C)C)S(=O)(=O)c1ccc(N)cc1)C(c1ccccc1)c1ccccc1 | 0.013 µM | 0.85 µM | – | –
CC(C)CN([C@H](CO)CCCCNC(=O)[C@@H](NC(=O)c1ccncc1)C(c1ccccc1)c1ccccc1)S(=O)(=O)c1ccc(N)cc1 | 0.00065 µM | 0.032 µM | 0.026 µM | –
Cc1ncccc1C(=O)N[C@H](C(=O)NCCCC[C@@H](CO)N(CC(C)C)S(=O)(=O)c1ccc(N)cc1)C(c1ccccc1)c1ccccc1 | 0.0004 µM | 0.042 µM | 0.036 µM | –
CC(=O)N[C@H](C(=O)NCCCC[C@@H](CO)N(CC(C)C)S(=O)(=O)c1ccc(N)cc1)C(c1ccccc1)c1ccccc1 | 0.0015 µM | 0.066 µM | 0.066 µM | –
CC(C)CN([C@H](CO)CCCCNC(=O)[C@@H](N)C(c1ccccc1)c1ccccc1)S(=O)(=O)c1ccc(N)cc1 | 0.0005 µM | 0.044 µM | 0.043 µM | –
COc1cc(C(=O)N[C@@H](C(=O)NCCCC[C@@H](CO)N(CC(C)C)S(=O)(=O)c2ccc(N)cc2)C(c2ccccc2)c2ccccc2)ccc1O | 0.0005 µM | 0.014 µM | 0.023 µM | –
CC(C)CN([C@H](CO)CCCCNC(=O)[C@@H](NC(=O)c1ncccc1O)C(c1ccccc1)c1ccccc1)S(=O)(=O)c1ccc(N)cc1 | 0.0009 µM | 0.153 µM | 0.186 µM | –
CC(C)CN([C@H](CO)CCCCNC(=O)[C@@H](NC(=O)OCc1ccccn1)C(c1ccccc1)c1ccccc1)S(=O)(=O)c1ccc(N)cc1 | 0.00012 µM | 0.017 µM | 0.018 µM | 0.014 µM
COC(=O)N[C@H](Cc1cccc2ccccc12)C(=O)NCCCC[C@@H](CO)N(CC(C)C)S(=O)(=O)c1ccc(N)cc1 | 0.0012 µM | 0.12 µM | – | –
COC(=O)N[C@H](Cc1ccc2ccccc2c1)C(=O)NCCCC[C@@H](CO)N(CC(C)C)S(=O)(=O)c1ccc(N)cc1 | 0.0012 µM | 0.258 µM | – | –
COC(=O)N[C@H](Cc1ccccc1-c1ccccc1)C(=O)NCCCC[C@@H](CO)N(CC(C)C)S(=O)(=O)c1ccc(N)cc1 | 0.000521 µM | 0.2 µM | – | –
COC(=O)N[C@H](Cc1ccccc1)C(=O)NCCCC[C@@H](CO)N(CC(C)C)S(=O)(=O)c1ccc(N)cc1 | 0.012 µM | 2 µM | – | –
COC(=O)N[C@@H](C(=O)NCCCC[C@@H](CO)N(CC(C)C)S(=O)(=O)c1ccc(N)cc1)c1ccccc1 | > 0.3 µM | – | – | –
COC(=O)N[C@H](CCc1ccccc1)C(=O)NCCCC[C@@H](CO)N(CC(C)C)S(=O)(=O)c1ccc(N)cc1 | 0.04 µM | 9 µM | – | –
COC(=O)N(C)[C@H](Cc1ccccc1)C(=O)NCCCC[C@@H](CO)N(CC(C)C)S(=O)(=O)c1ccc(N)cc1 | 0.0065 µM | 1 µM | – | –
CC(C)CN([C@H](CO)CCCCNC(=O)[C@@H](NC(=O)c1cccnc1)C(c1ccccc1)c1ccccc1)S(=O)(=O)c1ccc(N)cc1 | 0.00068 µM | 0.039 µM | 0.025 µM | –

Compound | IC50 [1] | EC50 [2] | EC50 [3] | EC50 [4]
CC(C)CN([C@H](CO)CCCCNC(=O)[C@@H](NC(=O)OCc1cccnc1)C(c1ccccc1)c1ccccc1)S(=O)(=O)c1ccc(N)cc1 | 0.00048 µM | 0.018 µM | 0.018 µM | –
COC(=O)N[C@@H](C(=O)NCCCC[C@H](CO)N(CC(C)C)S(=O)(=O)c1ccc(N)cc1)C(c1ccccc1)c1ccccc1 | > 0.3 µM | > 100 µM | – | –
CC(C)CN([C@H](CO)CCCCNC(=O)[C@@H](NC(=O)Cc1cccnc1)C(c1ccccc1)c1ccccc1)S(=O)(=O)c1ccc(N)cc1 | 0.00024 µM | 0.194 µM | 0.128 µM | –
CC(C)CN([C@H](CO)CCCCNC(=O)[C@@H](NC(=O)c1cccc(O)c1)C(c1ccccc1)c1ccccc1)S(=O)(=O)c1ccc(N)cc1 | 0.0004 µM | 0.064 µM | 0.03 µM | –
CC(C)CN([C@H](CO)CCCCNC(=O)[C@@H](NC(=O)c1ccc(O)c([N+](=O)[O-])c1)C(c1ccccc1)c1ccccc1)S(=O)(=O)c1ccc(N)cc1 | 0.00056 µM | 0.055 µM | 0.035 µM | –
COC(=O)N[C@H](C(=O)NCCCC[C@H](CO)N(CC(C)C)S(=O)(=O)c1ccc(N)cc1)C(c1ccccc1)c1ccccc1 | 0.025 µM | 3 µM | – | –
CC(C)CN([C@H](CO)CCCCNC(=O)[C@@H](NC(=O)C1CC1)C(c1ccccc1)c1ccccc1)S(=O)(=O)c1ccc(N)cc1 | 0.00043 µM | 0.025 µM | 0.046 µM | 0.017 µM
CC(C)CN([C@H](CO)CCCCNC(=O)[C@@H](NC(=O)N(C)C)C(c1ccccc1)c1ccccc1)S(=O)(=O)c1ccc(N)cc1 | 0.00044 µM | 0.062 µM | 0.056 µM | –
CC(C)CN([C@H](CO)CCCCNC(=O)[C@@H](NC(=O)c1cnccc1O)C(c1ccccc1)c1ccccc1)S(=O)(=O)c1ccc(N)cc1 | 0.0005 µM | – | – | –
CC(C)CN([C@H](CO)CCCCNC(=O)[C@@H](NC(=O)C1CCCCC1)C(c1ccccc1)c1ccccc1)S(=O)(=O)c1ccc(N)cc1 | < 0.0038 µM | 0.093 µM | 0.186 µM | –
CC(C)CN([C@H](CO)CCCCNC(=O)[C@@H](NC(=O)c1ccc[nH]1)C(c1ccccc1)c1ccccc1)S(=O)(=O)c1ccc(N)cc1 | 0.00043 µM | 0.034 µM | 0.051 µM | –
CC(C)CN([C@H](CO)CCCCNC(=O)[C@@H](NC(=O)c1ccc([N+](=O)[O-])c(O)c1)C(c1ccccc1)c1ccccc1)S(=O)(=O)c1ccc(N)cc1 | 0.00033 µM | 0.016 µM | 0.01 µM | –
CC(C)CN([C@H](CO)CCCCNC(=O)[C@@H](NC(=O)OCc1ccncc1)C(c1ccccc1)c1ccccc1)S(=O)(=O)c1ccc(N)cc1 | 0.00039 µM | 0.02 µM | 0.013 µM | 0.004 µM
CC(C)CN([C@H](CO)CCCCNC(=O)[C@@H](NC(=O)c1ccccc1O)C(c1ccccc1)c1ccccc1)S(=O)(=O)c1ccc(N)cc1 | 0.00063 µM | 0.064 µM | 0.134 µM | –
CC(C)CN([C@H](CO)CCCCNC(=O)[C@@H](NC(=O)c1ccc(O)cc1)C(c1ccccc1)c1ccccc1)S(=O)(=O)c1ccc(N)cc1 | 0.00053 µM | 0.088 µM | 0.034 µM | –
CC(C)CN([C@H](CO)CCCCNC(=O)[C@@H](NC(=O)OC(C)(C)C)C(c1ccccc1)c1ccccc1)S(=O)(=O)c1ccc(N)cc1 | 0.0004 µM | 0.041 µM | 0.29 µM | –
COC(=O)N[C@H](C(=O)NCCCC[C@@H](CO)N(CC(C)C)S(=O)(=O)c1ccc(N)cc1)C(c1ccccc1)c1ccccc1 [PPL-100] | 0.0005 µM | – | 0.038 µM | 0.019 µM
